{
  "source": "ChEMBL document CHEMBL1149165",
  "about": "“Significant differences in biological parameters between prodrugs cleavable by carboxypeptidase G2 that generate 3,5-difluoro-phenol and -aniline nitrogen mustards in gene-directed enzyme prodrug therapy systems” (J Med Chem, 2004)",
  "key": {"MDA-MB-361": {"test_system": "MDA-MB-361", "assay": "Ratio of the IC50 in thebeta-Gal- and CPG2-expressing cell line", "type": "functional, Homo sapiens", "how_it_was_run": "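Degree of activation: IC50 in β-Gal-expressing MDA MB 361 cells divided by IC50 in stCPG2(Q)3-expressing cells. Both IC50s are from sulforhodamine-B regrowth assays after two-stage prodrug exposure, fitted to a log dose-effect sigmoid.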"}, "[1]": {"assay": "The chemical half-life by HPLC", "type": "ADME", "how_it_was_run": "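10 mM DMSO stocks diluted 100-fold to 100 µM in 100 mM Tris-HCl pH 7.3 with 260 µM ZnCl₂. Remaining parent measured over time by isocratic reverse-phase HPLC (phenyl column, 0.1% TFA with 65-85% methanol, 250-275 nm), using repeat or delayed injections. Half-life from one-phase exponential decay fit, maximum 1 and minimum 0.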"}, "[2]": {"substrate": "O=C(O)CCC[C@H](NC(=O)Nc1cc(F)c(N(CCCl)CCCl)c(F)c1)C(=O)O", "assay": "Michaelis-Menten constant towards carboxypeptidase G2 enzyme", "settings": "Pseudomonas aeruginosa", "how_it_was_run": "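CPG2 (50 mU) with prodrug at 5-50 µM in 5 µM steps, diluted from DMSO concentrates into 100 mM Tris-HCl pH 7.3 with 260 µM ZnCl₂, 37 °C. Remaining prodrug measured by isocratic reverse-phase HPLC (phenyl column, 0.1% TFA/methanol, 250-275 nm) at 0, 5, 10, 15 and 20 min.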"}},
  "data": [
    {"molecule": "CS(=O)(=O)OCCN(CCCl)c1c(F)cc(OC(=O)N[C@@H](CCCC(=O)O)C(=O)O)cc1F", "values": [
      {"measurement": "Degree of activation", "setting": "MDA-MB-361", "result": 0.9, "unit": "fold"}
    ]},
    {"molecule": "O=C(O)CCC[C@H](NC(=O)Oc1cc(F)c(N(CCCl)CCCl)c(F)c1)C(=O)O", "values": [
      {"measurement": "half-life", "setting": "[1]", "result": 45, "unit": "min"}
    ]},
    {"molecule": "Carboxypeptidase G2 (Pseudomonas aeruginosa (strain ATCC 15692 / PAO1 / 1C / PRS 101 / LMG12228)), Q9I056 (protein) MHARRLPRLLPLALAFLLSPAAFAADTPAAELLRQAEAERPAYLDTLRQLVAVDSGTGQAEGLGQLSALLAERLQALGAQVRSAPATPSAGDNLVATLDGTGSKRFLLMIHYDTVFAAGSAAKRPFREDAERAYGPGVADAKGGVAMVLHALALLRQQGFRDYGRITVLFNPDEETGSAGSKQLIAELARQQDYVFSYEPPDRDAVTVATNGIDGLLLEVKGRSSHAGSAPEQGRNAILELSHQLLRLKDLGDPAKGTTLNWTLARGGEKRNIIPAEASAEADMRYSDPAESERVLADARKLTGERLVADTEVSLRLDKGRPPLVKNPASQRLAETAQTLYGRIGKRIEPIAMRFGTDAGYAYVPGSDKPAVLETLGVVGAGLHSEAEYLELSSIAPRLYLTVALIRELSAD", "values": [
      {"measurement": "Km", "setting": "[2]", "result": 7.7, "unit": "µM"}
    ]}
  ]
}
